Consider one molecule from ChEMBL document CHEMBL4402564, “Synthetic Lethality in Pancreatic Cancer: Discovery of a New RAD51-BRCA2 Small Molecule Disruptor That Inhibits Homologous Recombination and Synergizes with Olaparib” (J Med Chem, 2020).

Molecules are shown by their SMILES. Calls of active or inactive are those of the source. The rule behind the calls is not given here.

Data set [1] deals with T1, DNA repair protein RAD51 homolog 1 (Homo sapiens) (UniProt Q06609).
T1 sequence (whole entry): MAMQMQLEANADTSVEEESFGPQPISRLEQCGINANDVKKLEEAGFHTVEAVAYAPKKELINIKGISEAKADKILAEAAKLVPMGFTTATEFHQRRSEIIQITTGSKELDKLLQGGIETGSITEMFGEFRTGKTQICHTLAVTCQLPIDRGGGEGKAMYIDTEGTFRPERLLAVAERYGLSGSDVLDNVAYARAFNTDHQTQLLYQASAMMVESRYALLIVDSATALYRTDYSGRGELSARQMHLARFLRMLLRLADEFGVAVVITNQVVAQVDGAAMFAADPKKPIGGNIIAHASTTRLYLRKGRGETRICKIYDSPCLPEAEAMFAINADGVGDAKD
The data set is described as follows: Inhibition of RAD51 in human BxPC3 cells assessed as reduction in homologous recombination incubated for 5 hrs by RT-PCR analysis. Type of data set: cell-based. A digest of the protocol: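 Commercial two-plasmid recombination assay in BxPC-3 cells, with compound applied at different doses for 5 h simultaneously with plasmid transfection. Tested up to 40 μM, limited by solubility. Dose giving 50% HR inhibition estimated by polynomial regression.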

For data set [2], the system named is BXPC-3. The data set is described as follows: Synergistic antiproliferative activity against human BxPC3 cells at 20 uM after 72 hrs in presence of 10 uM olaparib by CellTiter-Glo luminescent cell viability assay. Type of data set: functional, cell-based. A digest of the protocol:
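BxPC-3 viability data from 72 h exposure to disruptor with 10 μM olaparib (0.6% DMSO medium) used to compute a combination index. CI <0.8 taken as synergism and 0.8–1.2 as additive. CI at each dose tested for difference from 0.8.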
In general terms: ATP-based viability assays read luminescence as a measure of living cells.

The target in data set [3] is T1, DNA repair protein RAD51 homolog 1 (Homo sapiens). The data set is described as follows: Inhibition of RAD51 in human BxPC3 cells assessed as reduction in cisplatin-induced RAD51 foci formation at 20 uM preincubated for 1 hr in presence of cisplatin and followed by compound wash out and further incubated with fresh medium containing compounds for 4 hrs by DAPI-staining based immunofluorescence analysis. The format is cell-based. A digest of the protocol:
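DNA damage induced in BxPC-3 by 1 h exposure to 50 μM cisplatin, with or without 20 μM disruptor. RAD51 nuclear foci immunostained and percentage of RAD51-labeled nuclei counted.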

Data set [4] deals with BXPC-3. The data set is described as follows: Antiproliferative activity against human BxPC3 cells assessed as increase in cell death at 10 to 15 uM after 72 hrs in presence of olaparib by CellTox Green assay. Type of data set: functional, cell-based. A digest of the protocol: (§1)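 BxPC-3 cells in RPMI 1640 with 10% FBS and 2 mM glutamine. Exposed 72 h to disruptor alone or with 10 μM olaparib, in medium containing 0.6% DMSO. Cell death measured in parallel with viability. Disruptor-only and combination cultures compared statistically.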

Data set [5] concerns BXPC-3. The data set is described as follows: Antiproliferative activity against human BxPC3 cells at 15 uM after 72 hrs in presence of olaparib by CellTiter-Glo luminescent cell viability assay. Type of data set: functional, cell-based. A digest of the protocol:
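BxPC-3 cells grown in RPMI 1640 with 10% FBS, penicillin/streptomycin and 2 mM glutamine. Disruptor given alone or with 10 μM olaparib in medium containing 0.6% DMSO, with the same DMSO in controls. Viability read at 72 h, measured alongside cell death.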

Data set [6] deals with BXPC-3. Description: Induction of apoptosis in human BxPC3 cells assessed as increase in fluorescence at 20 uM after 72 hrs by DAPI/PI staining based fluorescence microscopic analysis. Type of data set: functional, cell-based. An outline of the steps: (§2)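 BxPC-3 cells treated 72 h with disruptor alone or with olaparib, then stained with mixed DAPI (cell-permeable, nuclear condensation) and propidium iodide (membrane integrity loss). Nuclear morphology and dye uptake examined by fluorescence microscopy.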

In data set [7] the target is T1, DNA repair protein RAD51 homolog 1 (Homo sapiens). Description: Inhibition of RAD51 in BRCA2 defective human Capan1 cells assessed as increase in gamma-H2AX labelling at 20 uM after 48 hrs in presence of olaparib by immunofluorescence microscopic analysis. A digest of the protocol:
(§3)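 Cells exposed 48 h to 20 μM disruptor alone or with 10 μM olaparib, in medium with 0.6% DMSO. Nuclear γ-H2AX foci visualized by immunofluorescence and percentage of labeled nuclei scored. BxPC-3 (functional BRCA2) and Capan-1 (BRCA2-defective) cultures in RPMI 1640 with 10% FBS.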

The test system of data set [8] is BXPC-3. Description: Induction of apoptosis in human BxPC3 cells assessed as increase in fluorescence at 20 uM after 72 hrs in presence of olaparib by DAPI/PI staining based fluorescence microscopic analysis. Type of data set: functional, cell-based. An outline of the steps: as §2
A further data set relates to CAPAN-1. Description: Synergistic antiproliferative activity against BRCA2 defective human Capan1 cells at 20 uM after 72 hrs in presence of 10 uM olaparib by CellTiter-Glo luminescent cell viability assay. Type of data set: functional, cell-based. An outline of the steps:
(§4)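 HK-2 cells are non-neoplastic immortalized human kidney cells grown in DMEM:F12 with 40 ng/mL dexamethasone. Capan-1 cells are BRCA2-defective and grown in RPMI 1640 with 10% FBS and 2 mM glutamine. Both exposed to disruptor with olaparib in 0.6% DMSO medium for an antiproliferative read-out. Drug interaction assessed by two-way ANOVA and combination index (CI <0.8 synergism, 0.8–1.2 additive).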

Data set [9] concerns BXPC-3. The data set is described as follows: Antiproliferative activity against human BxPC3 cells assessed as increase in cell death at 20 uM after 72 hrs in presence of olaparib by CellTox Green assay. The format is functional, cell-based. A digest of the protocol: as §1
In data set [10] the target is T1, DNA repair protein RAD51 homolog 1 (Homo sapiens). Description: Inhibition of RAD51 in human BxPC3 cells assessed as increase in gamma-H2AX labelling at 20 uM after 48 hrs in presence of 10 uM olaparib by immunofluorescence microscopic analysis. The format is cell-based. An outline of the steps: as §3
The test system of another data set is HK-2. Description: Cytotoxicity against human HK2 cells at 20 uM after 72 hrs in presence of 10 uM olaparib by CellTiter-Glo luminescent cell viability assay. The format is cell-based. The settings on record: hk-2, 72 h. A digest of the protocol:
as §4

Data set [11] relates to BXPC-3. Description: Induction of DNA damage in human BxPC3 cells assessed as micronuclei formation at 20 uM after 72 hrs in presence of olaparib by DAPI-staining based fluorescence microscopic analysis. The format is functional, cell-based. A digest of the protocol: (§5)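 BxPC-3 cultures treated 72 h with 20 μM disruptor, alone or with 10 μM olaparib, in 0.6% DMSO medium. Micronuclei outside the main nucleus visualized by DNA staining under the microscope. Percentage of micronucleated cells scored.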

Data set [12] has as its system BXPC-3. The data set is described as follows: Induction of DNA damage in human BxPC3 cells assessed as micronuclei formation at 20 uM after 72 hrs by DAPI-staining based fluorescence microscopic analysis. The format is functional, cell-based. A digest of the protocol: as §5

As for `CCC(=O)N1N=C(c2c(-c3ccccc3)c3cc(Cl)ccc3[nH]c2=O)CC1c1ccc(OC)cc1` (racemic), in data set [1], the inhibition entry was “Dose-dependent effect”. For the same molecule, the outcome with BXPC-3 [2], with BXPC-3 [5], in the data set with BXPC-3 [6], with BXPC-3 [8], with CAPAN-1 and with BXPC-3 [9] was Active. Besides, the result in the data set on BXPC-3 [11] and with BXPC-3 [12] was Active. The inhibition entry in data set [3] and in [10] was “Active” each time. In addition, the result in the data set on BXPC-3 [4] was inactive. In addition, the inhibition entry in [7] was “inactive”. Further, the Activity entry in the data set on HK-2 was “Non-Toxic”.
